Data: PubChem BioAssay AID488947 (Sanford-Burnham Center for Chemical Genomics, 2010)
Active and inactive are the calls of the source.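 How the source made its calls: active means compounds letting at most 1% of the green fluorescent tagged protein gather at the cell membrane; inactive means the rest.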

Biological target: G-protein coupled receptor 55 (Homo sapiens) (UniProt Q9Y2T6)
Test: inhibition of agonist-driven PKCbII translocation via GPR55 – imaging, HEK293, PKCbII-GFP, SAR follow-up (AID 488947)
Details: HEK293 GPR55 + PKCbetaII-GFP, membrane recruitment imaging
Outline: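 Assay system: transfected HEK293 with GPR55 and PKCβII-GFP / Buffer or medium: serum-free MEM / Also added: 10 µM AM251 / Dosing: 4 doses, 10–100 µM / Times: 15 min compound, then 30 min AM251 / Detection: fluorescence imaging of GFP after 1% PFA fixation, scored by eye / Replicates: duplicate wells per dose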

G-protein coupled receptor 55 (Homo sapiens), sequence (Q9Y2T6 whole entry, looked up): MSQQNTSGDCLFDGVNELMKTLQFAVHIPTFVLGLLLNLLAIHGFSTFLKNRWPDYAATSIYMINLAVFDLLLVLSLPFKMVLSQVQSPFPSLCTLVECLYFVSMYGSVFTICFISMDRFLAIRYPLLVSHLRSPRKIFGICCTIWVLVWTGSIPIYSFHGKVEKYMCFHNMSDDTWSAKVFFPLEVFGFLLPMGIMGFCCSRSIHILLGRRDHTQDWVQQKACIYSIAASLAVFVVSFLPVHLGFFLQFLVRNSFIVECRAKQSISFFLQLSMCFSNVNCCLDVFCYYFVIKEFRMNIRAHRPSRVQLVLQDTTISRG

Row | Compound | outcome
1 | Cc1ccc(C2(C(=O)N3CCC(n4nc(-c5ccccc5)oc4=O)CC3)CC2)cc1 | active
2 | Cc1cc(C)c2nc(-c3ccccn3)cc(C(=O)Nc3ccc(S(=O)(=O)Nc4onc(C)c4C)cc3)c2c1 | active
3 | Cc1nc(N2CCN(C(=O)c3ccco3)CC2)c2c3c(sc2n1)CCCC3 | active; +
